In one series the test system is RAW264.7. Nature of the series: Anti-inflammatory activity in mouse RAW264.7 cells assessed as inhibition of LPS-induced NO production pre-incubated for 2 hrs before LPS stimulation for 24 hrs by nitrate/nitrite assay. The class given is functional, cell-based. The method, boiled down:
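LPS-stimulated RAW264.7 macrophages were used following an earlier published protocol. Compounds from 30 mM DMSO stocks were diluted at room temperature to final test concentrations of 1−60 μM. NG-methyl-L-arginine acetate salt in DMSO served as the positive control. Inhibition of nitric oxide production was expressed as IC50.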

Series [1] is described as follows: Cytotoxicity against mouse RAW264.7 cells assessed as reduction in cell viability incubated for 24 hrs by MTT assay. The class given is cell-based. Background: Tetrazolium assays rely on reduction of a dye to a coloured formazan, in cell work by metabolically active cells.

A word on the IC50: it is the concentration needed to halve the response being measured. What is called CC50 is the concentration giving 50% cytotoxicity. On to `CO[C@@H]1O[C@H](OC)C2=C1CC[C@H]1[C@@]2(CO)CC[C@@H]2[C@]1(C)CC(=O)[C@H](O)[C@]2(C)CO`, for which the IC50 with RAW264.7 was found to be 22 µM. The CC50 at 24 h in series [1] is above 60 µM.
In the case of `C[C@]12[C@@H](O)[C@]3(O)C(=O)OC[C@]3(C)[C@@H]1CC[C@@]1(CO)c3cocc3CC[C@@H]12`, the IC50 in the series on RAW264.7 stood at 32 µM. Besides, the CC50 at 24 h in series [1] is above 60 µM.
Taken in the same sequence, the figures for `C[C@]12C[C@@H](O)C(=O)[C@](C)(CO)[C@@H]1CC[C@@]1(CO)c3cocc3CC[C@@H]12` were above 60 µM and above 60 µM.
Taken in the same sequence, the figures for `C[C@]12CC(=O)[C@H](O)[C@](C)(CO)[C@@H]1CC[C@@]1(CO)c3cocc3CC[C@@H]12` were 20 µM and above 60 µM.
The like results for `CC(=O)OC[C@@]12CC[C@@H]3[C@](C)(CC(=O)[C@@H](O)[C@]3(C)CO)[C@H]1CCc1cocc12` were, in that order, 12 µM and above 60 µM.
Take `CC(=O)OC[C@@]12CC[C@@H]3[C@](C)(CC(=O)[C@H](O)[C@]3(C)CO)[C@H]1CCc1cocc12`: the IC50 in the series with RAW264.7 stood at 15 µM. Further, in series [1], the CC50 at 24 h is above 60 µM.
As for `CCO[C@H]1OC(=O)C2=C1[C@]1(CO)CC[C@@H]3[C@](C)(CC(=O)[C@H](O)[C@]3(C)CO)[C@H]1CC2`, the IC50 in the series with RAW264.7 was 12 µM. Besides, in series [1], the 50% cytotoxic concentration (CC50) at 24 h is above 60 µM.
Turning to `CNC(=N)NCCC[C@H](N)C(=O)O` [TILARGININE ACETATE], in the series with RAW264.7, the 50% inhibitory concentration (IC50) is 17 µM.

(Values after ChEMBL document CHEMBL4392863, “Spongian Diterpenes Including One with a Rearranged Skeleton from the Marine Sponge Spongia officinalis” (J Nat Prod, 2019).)
